Key:
Mus musculus [1] = assay: Weight change in g when a dose of 100 mg/kg (iv) to P388 leukemia model; format: functional
How it was run: (§1)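 Mice (10 per group) were inoculated ip at D0 with 10^6 P388 leukemia cells and given a single iv dose at D1. Read-outs were weight change (g), median survival day, T/C % versus controls and survivors at D30.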

Mus musculus [2] = assay: Weight change in g when a dose of 2.5 mg/kg administered intraperitoneally to B16 melanoma infected mice; format: functional; conditions: route intraperitoneal
How it was run: (§2)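 Hybrid BDF1 mice were inoculated ip at D0 with 0.5 mL of B16 melanoma homogenate (1 g tumor in 10 mL physiological serum). Drug was given ip daily on days 1-9, with cis-platinum 0.5 mg/kg as positive control on the same schedule.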

Mus musculus [3] = assay: Survivors at day 30 when a dose of 5 mg/kg administered to P388 leukemia infected when tested in 10 mice; format: functional
Mus musculus [4] = assay: Antitumor activity against P388 leukemia in mice at a dose of 1.5 mg/kg administered intraperitoneally for 5 days; format: functional; conditions: route intraperitoneal
How it was run: (§3)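 CDF1 hybrid male or female mice, 10 per group, were inoculated ip with 10^6 viable P388 cells on day 0. Drugs in distilled water were given ip (0.1 mL/10 g body weight) daily D1-5. Vehicle, 5-fluorouracil and BD 84 were given the same way. T/C = median survival day of treated / controls × 100; T/C > 128% was significant; cures counted at D60.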

Mus musculus [5] = assay: Antitumor activity against P388 cells at a dose of 50 mg/kg administered intravenously to mice; format: functional; conditions: route intravenous
How it was run: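 P388 (10^6 cells) or L1210 (10^5 cells) leukemia was inoculated ip in mice at D0, followed by a single iv drug treatment on D1. Weight change was recorded. T/C % = median survival day of treated / controls × 100; survivors noted at D30; 10-15 mice per group.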

Mus musculus [6] = assay: […] in C38 adenocarcinoma cell line when a dose of 25 mg/kg administered intravenously in mice; format: functional, MC-38; conditions: route intravenous
How it was run: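 C38 colon adenocarcinoma in hybrid BD F1 mice, 10 per test. A standard 3-mm³ tumour fragment was implanted sc. Drugs were given iv at the stated doses on D1 or on D2 + D9, following the Geran et al. NCI protocol.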

Mus musculus [7] = assay: Weight change in g when a dose of 5 mg/kg administered intraperitoneally to P388 leukemia infected mice; format: functional; conditions: route intraperitoneal
How it was run: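 P388 model with a single ip dose. Mice (10 per group) were inoculated ip at D0 with 10^6 P388 cells and given one ip drug dose at D1. Body-weight change (g), median survival day, T/C and survivors at D30 were recorded.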

Mus musculus [8] = assay: Antitumor activity against C38 adenocarcinoma cells at a dose of 50 mg/kg administered intravenously on D1 to mice; tumor volume at D38 (T/C); format: functional, MC-38; conditions: route intravenous
How it was run: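 Hybrid BD F1 mice, 10 per group, were implanted sc with a standard 3-mm3 C38 colon adenocarcinoma fragment. Drugs were given iv at the stated doses on D1 or on D2 + D9. Read-out was tumor size in treated versus control mice (T/C) at the day stated.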

Mus musculus [9] = assay: Survivors at day 60 when a dose of 10 mg/kg to B16 melanoma infected when tested in 10 mice; format: functional
Mus musculus [10] = assay: Weight change in g when a dose of 20 mg/kg (iv) to L1210 leukemia mice model; format: functional
How it was run: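 Mice received 10^5 L1210 leukemia cells ip at D0, then a single iv drug dose at D1. Read-outs were weight change (g), median survival day, T/C % and survivors at D30.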

Mus musculus [11] = assay: Weight change in g when a dose of 5 mg/kg administered intraperitoneally to B16 melanoma infected mice; format: functional; conditions: route intraperitoneal; how it was run: as §2
Mus musculus [12] = assay: Antitumor activity against P388 leukemia in mice at a dose of 1.25 mg/kg administered intraperitoneally for 5 days; format: functional; conditions: route intraperitoneal; how it was run: as §3
Mus musculus [13] = assay: Survivors at day 60 when a dose of 30 mg/kg to B16 melanoma infected mice; 0/10; format: functional
Mus musculus [14] = assay: Weight change in g when a dose of 10 mg/kg administered intraperitoneally in B-16 melanoma infected mice; format: functional; conditions: route intraperitoneal; how it was run: as §2
Mus musculus [15] = assay: Survivors at day 30 when a dose of 80 mg/kg to P388 leukemia model; 0/10; format: functional
Mus musculus [16] = assay: Median survival day in B16 melanoma cell line when a dose of 2.5 mg/kg administered intraperitoneally to mice; format: functional; conditions: route intraperitoneal
How it was run: (§4)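 B16 melanoma in hybrid BD F1 mice. At D0 each mouse was inoculated ip with 0.5 mL of homogenate made from 1 g of tumour in 10 mL of physiological serum. Compounds were given ip daily at the stated doses for 9 days (D1-9), with cis-platinum 0.5 mg/kg under the same schedule as positive control.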

Mus musculus [17] = assay: Antitumor activity against B16 melanoma cells at a dose of 30 mg/kg administered intraperitoneally to mice; format: functional; conditions: route intraperitoneal
How it was run: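 Hybrid BD F1 mice were inoculated ip at D0 with 0.5 mL of B16 melanoma homogenate (1 g tumor in 10 mL physiological serum). Drugs were given ip daily D1-9. Cisplatin 0.5 mg/kg was the positive control under the same schedule.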

Mus musculus [18] = assay: Antitumor activity against P388 leukemia in mice at a dose of 15 mg/kg administered intraperitoneally for 5 days; format: functional; conditions: route intraperitoneal; how it was run: as §3
Mus musculus [19] = assay: Median survival day in P388 leukemia model when a dose of 80 mg/kg administered intraperitoneally; format: functional; conditions: route intraperitoneal
How it was run: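 P388 leukaemia in CDF1 hybrid mice, 10 per group. At D0, 10^6 viable cells were inoculated ip, followed by a single ip dose of drug in distilled water on D1. Weight change, median survival day, T/C (treated/control median survival × 100) and survivors at D30 were recorded. Controls were 20 mice.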

Mus musculus [20] = assay: Median survival day of B16 melanoma infected micee when a dose of 5 mg/kg administered intraperitoneally; format: functional; conditions: route intraperitoneal; how it was run: as §4
Mus musculus [21] = assay: Antitumor activity against P388 cells at a dose of 10 mg/kg administered intraperitoneally to P388 leukemia model; format: functional; conditions: route intraperitoneal
How it was run: (§5)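 Mice were inoculated ip with 10^6 P388 leukemia cells at D0, then given a single ip drug dose on D1. Weight change was recorded. T/C % = median survival day of treated / controls × 100; survivors counted at D30; 10 mice per dose group, 20 controls.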

Mus musculus [22] = assay: Weight change in g when a dose of 50 mg/kg intravenous administration to P388 leukemia mice model; format: functional; how it was run: as §1
Mus musculus [23] = assay: Antitumor activity against P388 cells at a dose of 80 mg/kg administered intraperitoneally to P388 leukemia model; format: functional; conditions: dose 40 mg/kg; route intraperitoneal; in the assay text read “40 mg/kg” for “80 mg/kg”; how it was run: as §5
Mus musculus [24] = assay: Survivors at day 60 when a dose of 5 mg/kg to B16 melanoma infected mice; 3/10
Mus musculus [25] = assay: Median survival day of B16 melanoma infected mice when a dose of 10 mg/kg administered intraperitoneally; format: functional; conditions: route intraperitoneal; how it was run: as §4
Mus musculus [26] = assay: Median survival day in L1210 leukemia mice model when a dose of 20 mg/kg administered intravenously; format: functional; conditions: route intravenous
How it was run: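 L1210 leukaemia in CDF1 hybrid male or female mice, 10 per group. At D0, 10^5 viable cells were inoculated ip, followed by a single iv dose on D1. Median survival day was recorded, and T/C was calculated as treated/control median survival × 100.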

Mus musculus [27] = assay: Survivors at day 30 when a dose of 5 mg/kg to P388 leukemia model; 0/10; format: functional

Cc1cnc(NCCCN(C)C)c2c3cc(O)ccc3n(C)c12
Weight change (Mus musculus [1]): -0.25 g
Weight change (Mus musculus [2]): 0.1 g
Survivors (Mus musculus [3]): 0
T/C (Mus musculus [4]): 164%
T/C (Mus musculus [5]): 163%
Median tumoral volume (Mus musculus [6]): 0 cm*3
Weight change (Mus musculus [7]): -1.2 g
Tumor volume (Mus musculus [8]): 30%
Survivors (Mus musculus [9]): 0
Weight change (Mus musculus [10]): -1.1 g
Weight change (Mus musculus [11]): -0.2 g

CCN(CC)CCCNc1[nH]cc(C)c2nc3ccc(O)cc3c1-2
T/C (Mus musculus [12]): 153%
Survivors (Mus musculus [13]): 0
Weight change (Mus musculus [14]): 1.6 g
Survivors (Mus musculus [15]): 0
Median survival day (Mus musculus [16]): 34
T/C (Mus musculus [17]): 33%
T/C (Mus musculus [18]): 208%
Median survival day (Mus musculus [19]): 2.3

CCN(CC)CCCNc1ncc(C)c2c1c1cc(O)ccc1n2C
Median survival day (Mus musculus [20]): 41.25
T/C (Mus musculus [21]): 156%
Weight change (Mus musculus [22]): -0.7 g
T/C (Mus musculus [23]): 202%
Survivors (Mus musculus [24]): 3
Median survival day (Mus musculus [25]): 19.3
Median survival day (Mus musculus [26]): 11.8
Survivors (Mus musculus [27]): 0
